{"source": "paper PMC9116722", "about": "(Cancer chemotherapy and pharmacology, 2022)", "experiment": "Adverse events", "format": "in vivo, human", "details": "BRCAmut and BRCAwt combined", "in_short": "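Patients with germline BRCA-mutated cancers, or BRCA-wildtype TNBC or platinum-refractory ovarian cancer, took oral drug continuously twice daily in 28-day cycles. There were nine dose levels from 50 to 500 mg BID under 3+3 escalation, run separately per cohort after the first DLT. Toxicities were graded by CTCAE v4.0, with DLTs assessed during cycle 1.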", "data": [{"smiles": "C[C@]1(c2nc3c(C(N)=O)cccc3[nH]2)CCCN1", "note": "[veliparib]", "values": [{"measurement": "Abdominal pain, Any Grade", "value": "6 (6) number of patients (%)"}, {"measurement": "Abdominal pain, Grade 1", "value": "3 (3) number of patients (%)"}, {"measurement": "Abdominal pain, Grade 2", "value": "1 (1) number of patients (%)"}, {"measurement": "Abdominal pain, Grade 3", "value": "2 (2) number of patients (%)"}, {"measurement": "Abdominal pain, Grade 4", "value": "0 (0) number of patients (%)"}, {"measurement": "Alkaline phosphatase increased, Any Grade", "value": "6 (6) number of patients (%)"}, {"measurement": "Alkaline phosphatase increased, Grade 1", "value": "3 (3) number of patients (%)"}, {"measurement": "Alkaline phosphatase increased, Grade 2", "value": "2 (2) number of patients (%)"}, {"measurement": "Alkaline phosphatase increased, Grade 3", "value": "1 (1) number of patients (%)"}, {"measurement": "Alkaline phosphatase increased, Grade 4", "value": "0 (0) number of patients (%)"}, {"measurement": "Anemia, Any Grade", "value": "31 (32) number of patients (%)"}, {"measurement": "Anemia, Grade 1", "value": "19 (19) number of patients (%)"}, {"measurement": "Anemia, Grade 2", "value": "10 (10) number of patients (%)"}, {"measurement": "Anemia, Grade 3", "value": "1 (1) number of patients (%)"}, {"measurement": "Anemia, Grade 4", "value": "1 (1) number of patients (%)"}, {"measurement": "Anorexia, Any Grade", "value": "20 (20) number of patients (%)"}, {"measurement": "Anorexia, Grade 1", "value": "17 (17) number of patients (%)"}, {"measurement": "Anorexia, Grade 2", "value": "3 (3) number of patients (%)"}, {"measurement": "Anorexia, Grade 3", "value": "0 (0) number of patients (%)"}, {"measurement": "Anorexia, Grade 4", "value": "0 (0) number of patients (%)"}, {"measurement": "Any adverse event, Any Grade", "value": "92 (94) number of patients (%)"}, {"measurement": "Any adverse event, Grade 1", "value": "86 (88) number of patients (%)"}, {"measurement": "Any adverse event, Grade 2", "value": "54 (55) number of patients (%)"}, {"measurement": "Any adverse event, Grade 4", "value": "3 (3) number of patients (%)"}, {"measurement": "Aspartate aminotransferase increased, Any Grade", "value": "9 (9) number of patients (%)"}, {"measurement": "Aspartate aminotransferase increased, Grade 1", "value": "8 (8) number of patients (%)"}, {"measurement": "Aspartate aminotransferase increased, Grade 2", "value": "0 (0) number of patients (%)"}, {"measurement": "Aspartate aminotransferase increased, Grade 3", "value": "1 (1) number of patients (%)"}, {"measurement": "Aspartate aminotransferase increased, Grade 4", "value": "0 (0) number of patients (%)"}, {"measurement": "Constipation, Any Grade", "value": "9 (9) number of patients (%)"}, {"measurement": "Constipation, Grade 1", "value": "8 (8) number of patients (%)"}, {"measurement": "Constipation, Grade 2", "value": "1 (1) number of patients (%)"}, {"measurement": "Constipation, Grade 3", "value": "0 (0) number of patients (%)"}, {"measurement": "Constipation, Grade 4", "value": "0 (0) number of patients (%)"}, {"measurement": "Diarrhea, Any Grade", "value": "19 (19) number of patients (%)"}, {"measurement": "Diarrhea, Grade 1", "value": "16 (16) number of patients (%)"}, {"measurement": "Diarrhea, Grade 2", "value": "3 (3) number of patients (%)"}, {"measurement": "Diarrhea, Grade 3", "value": "0 (0) number of patients (%)"}, {"measurement": "Diarrhea, Grade 4", "value": "0 (0) number of patients (%)"}, {"measurement": "Dizziness, Any Grade", "value": "9 (9) number of patients (%)"}, {"measurement": "Dizziness, Grade 1", "value": "8 (8) number of patients (%)"}, {"measurement": "Dizziness, Grade 2", "value": "1 (1) number of patients (%)"}, {"measurement": "Dizziness, Grade 3", "value": "0 (0) number of patients (%)"}, {"measurement": "Dizziness, Grade 4", "value": "0 (0) number of patients (%)"}, {"measurement": "Dry mouth, Any Grade", "value": "8 (8) number of patients (%)"}, {"measurement": "Dry mouth, Grade 1", "value": "8 (8) number of patients (%)"}, {"measurement": "Dry mouth, Grade 2", "value": "0 (0) number of patients (%)"}, {"measurement": "Dry mouth, Grade 3", "value": "0 (0) number of patients (%)"}, {"measurement": "Dry mouth, Grade 4", "value": "0 (0) number of patients (%)"}, {"measurement": "Dysgeusia, Any Grade", "value": "16 (16) number of patients (%)"}, {"measurement": "Dysgeusia, Grade 1", "value": "16 (16) number of patients (%)"}, {"measurement": "Dysgeusia, Grade 2", "value": "0 (0) number of patients (%)"}, {"measurement": "Dysgeusia, Grade 3", "value": "0 (0) number of patients (%)"}, {"measurement": "Dysgeusia, Grade 4", "value": "0 (0) number of patients (%)"}, {"measurement": "Dyspepsia, Any Grade", "value": "6 (6) number of patients (%)"}, {"measurement": "Dyspepsia, Grade 1", "value": "6 (6) number of patients (%)"}, {"measurement": "Dyspepsia, Grade 2", "value": "0 (0) number of patients (%)"}, {"measurement": "Dyspepsia, Grade 3", "value": "0 (0) number of patients (%)"}, {"measurement": "Dyspepsia, Grade 4", "value": "0 (0) number of patients (%)"}, {"measurement": "Dyspnea, Any Grade", "value": "5 (5) number of patients (%)"}, {"measurement": "Dyspnea, Grade 1", "value": "2 (2) number of patients (%)"}, {"measurement": "Dyspnea, Grade 2", "value": "1 (1) number of patients (%)"}, {"measurement": "Dyspnea, Grade 3", "value": "1 (1) number of patients (%)"}, {"measurement": "Dyspnea, Grade 4", "value": "1 (1) number of patients (%)"}, {"measurement": "Fatigue, Any Grade", "value": "44 (45) number of patients (%)"}, {"measurement": "Fatigue, Grade 1", "value": "33 (34) number of patients (%)"}, {"measurement": "Fatigue, Grade 2", "value": "9 (9) number of patients (%)"}, {"measurement": "Fatigue, Grade 3", "value": "2 (2) number of patients (%)"}, {"measurement": "Fatigue, Grade 4", "value": "0 (0) number of patients (%)"}, {"measurement": "Headache, Any Grade", "value": "9 (9) number of patients (%)"}, {"measurement": "Headache, Grade 1", "value": "7 (7) number of patients (%)"}, {"measurement": "Headache, Grade 2", "value": "1 (1) number of patients (%)"}, {"measurement": "Headache, Grade 3", "value": "1 (1) number of patients (%)"}, {"measurement": "Headache, Grade 4", "value": "0 (0) number of patients (%)"}, {"measurement": "Hyperglycemia, Any Grade", "value": "10 (10) number of patients (%)"}, {"measurement": "Hyperglycemia, Grade 1", "value": "9 (9) number of patients (%)"}, {"measurement": "Hyperglycemia, Grade 2", "value": "1 (1) number of patients (%)"}, {"measurement": "Hyperglycemia, Grade 3", "value": "0 (0) number of patients (%)"}, {"measurement": "Hyperglycemia, Grade 4", "value": "0 (0) number of patients (%)"}, {"measurement": "Hyponatremia, Any Grade", "value": "7 (7) number of patients (%)"}, {"measurement": "Hyponatremia, Grade 1", "value": "7 (7) number of patients (%)"}, {"measurement": "Hyponatremia, Grade 2", "value": "0 (0) number of patients (%)"}, {"measurement": "Hyponatremia, Grade 3", "value": "0 (0) number of patients (%)"}, {"measurement": "Hyponatremia, Grade 4", "value": "0 (0) number of patients (%)"}, {"measurement": "Hypophosphatemia, Any Grade", "value": "8 (8) number of patients (%)"}, {"measurement": "Hypophosphatemia, Grade 1", "value": "2 (2) number of patients (%)"}]}]}
